Assay results reported in PMC3075368 (Journal of molecular and cellular cardiology, 2011).
Like-named read-outs stand apart in the source and are kept apart here. Bridge positions count the residues as written; N and C are the ends. Ends that are not written are not given here.

How the values were obtained:
ischemic left ventricle = assay: Western analysis of post-ischemic cardiac tissue with anti-mCherry antibody; format: in vivo, mouse; settings: versus negative controls
Procedure, shortened: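 Mice had 15 min ischemia then 5 min reperfusion. Recombinant Sumo-mCherry–test peptide (Ni-NTA plus size-exclusion purified; 10 mg/mL PBS stock) was given 1 mg i.v. Controls were unconjugated Sumo-mCherry, linear or scrambled peptide fusions, and PBS. After 5 min circulation, ischemic LV, non-ischemic LV and RV were snap frozen, RIPA-homogenized, sonicated and centrifuged, then blotted with rabbit anti-RFP. Three blinded sets, 5 mice each.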

[1] = test system: heart function in rats after ischemia/reperfusion injury; settings: rat, in vivo
alpha-B crystalline = target: T1, alpha-B crystalline (Homo sapiens, UniProt P02511); assay: Surface Plasmon Resonance assay; format: binding; settings: biotinylated peptide on streptavidin coated chips, Biacore 2000
T1 sequence (P02511 1-175): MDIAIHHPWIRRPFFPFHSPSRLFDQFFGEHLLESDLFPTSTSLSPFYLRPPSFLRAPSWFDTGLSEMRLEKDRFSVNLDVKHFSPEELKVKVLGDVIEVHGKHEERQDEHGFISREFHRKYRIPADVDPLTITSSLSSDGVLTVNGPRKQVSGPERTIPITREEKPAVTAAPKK

[2] = test system: heart function in rats after ischemia/reperfusion injury
[3] = echocardiography, 24 hours after administration, n=4, mean ± SEM
[4] = hemodynamic measurement, 24 hours after administration, n=4, mean ± SEM

Sumo-mCherry-CSTSMLKAC
homing of the protein to post-ischemic cardiac tissue (ischemic left ventricle): clear homing

CSKTALSMC (disulfide 1-9 (inferred)) [scrambled peptide]
% Fractional shortening [1]: 43.20±3.22%
Anterior wall thickness [1]: 2.08±0.08 mm
Cardiac index [1]: 20.96±4.48 ml/min per 100 g
Cardiac output [1]: 44530 ± 7633 µL/min
Ejection fraction [1]: 27.89±3.01%
End-diastolic dimension [1]: 5.16±0.23 mm
End-diastolic pressure [1]: 3.08±0.22 mmHg
End-diastolic volume [1]: 362.72 ± 14.82 µL
End-systolic dimension [1]: 2.93±0.18 mm
End-systolic pressure [1]: 120.1±3.48 mmHg
End-systolic volume [1]: 260.91 ± 10.99 µL
Heart rate [1]: 430.75±20.59 beats/min
LVM/BW [1]: 2.94±0.32
Left ventricle mass [1]: 646 ± 55.48 g
Posterior wall thickness [1]: 1.83±0.06 mm
Stroke volume [1]: 101.81 ± 13.74 µL

CSTSMLKAC (disulfide 1-9 (inferred))
interaction with alpha-B crystalline (alpha-B crystalline): a significant interaction between CSTSMLKAC and alpha-B crystalline was not demonstrated
Body weight ([2]; 24 hours after administration, n=4, mean ± SEM): 260.25 ± 13.14 g
impairment in LV contractile function ([2]; 24 hours after systemic administration, versus scrambled peptide and PBS, n=4 each): did not induce any significant impairment
% Fractional shortening [2, 3]: 54.05±6.72%
Anterior wall thickness [2, 3]: 2.00±0.04 mm
End-diastolic dimension [2, 3]: 5.33±0.36 mm
End-systolic dimension [2, 3]: 2.49±0.51 mm
Posterior wall thickness [2, 3]: 1.73±0.10 mm
Cardiac index [2, 4]: 19.87±2.54 ml/min per 100 g
Cardiac output [2, 4]: 51430 ± 6708 µL/min
Ejection fraction [2, 4]: 28.44±2.09%
End-diastolic pressure [2, 4]: 3.96±0.67 mmHg
End-diastolic volume [2, 4]: 393.56 ± 25.62 µL
End-systolic pressure [2, 4]: 119±3.16 mmHg
End-systolic volume [2, 4]: 280.76 ± 15.91 µL
Stroke volume [2, 4]: 112.82 ± 13.61 µL
